Converted amounts (≈) assume the structure as drawn.
Experiments:
[1] = tested on: Proteus vulgaris; assay: Antibacterial activity against Proteus vulgaris at 100 ug/disc after 24 hrs by disc diffusion method; format: functional; conditions: read-out: DIZ
In short: (§1)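 Paper disc diffusion on autoclaved Mueller-Hinton agar poured 5 mm deep. Agar was swab-inoculated with 10⁵ CFU/mL suspension (0.5 McFarland). Discs 6.25 mm across were soaked in compound solution in DMSO (3.12–100 µg/mL) and plates incubated 24 h at (37 ± 1) °C. Read-out was inhibition zone (mm). DMSO control disc; ciprofloxacin or ketoconazole reference, 100 µg/disc. Mean of three independent experiments.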

[2] = tested on: Shigella flexneri; assay: Antibacterial activity against Shigella flexneri at 100 ug/disc after 24 hrs by disc diffusion method; format: functional; conditions: read-out: DIZ; in short: as §1
[3] = tested on: Staphylococcus aureus; assay: Antibacterial activity against Staphylococcus aureus after 24 hrs by agar streak dilution method; format: functional
In short: (§2)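 MIC by agar streak dilution. Graded amounts of DMSO stock (100 μg/mL) were mixed into molten sterile nutrient agar and poured 4–5 mm deep. Serial concentrations spanned 3.12–100 µg/mL. Plates were inoculated with about 10⁵ CFU/mL of bacterial suspension and incubated at (37 ± 1) °C for 24 h. Each value is the mean of three independent experiments.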

[4] = tested on: Bacillus cereus; assay: Antibacterial activity against Bacillus cereus after 24 hrs by agar streak dilution method; format: functional; in short: as §2
[5] = tested on: Escherichia coli; assay: Antibacterial activity against Escherichia coli after 24 hrs by agar streak dilution method; format: functional; in short: as §2
[6] = tested on: Pseudomonas aeruginosa; assay: Antibacterial activity against Pseudomonas aeruginosa […] after 24 hrs by agar streak dilution method; format: functional
[7] = tested on: Klebsiella pneumoniae; assay: Antibacterial activity against Klebsiella pneumoniae […] after 24 hrs by agar streak dilution method; format: functional
[8] = tested on: Salmonella typhi; assay: Antibacterial activity against Salmonella Typhi after 24 hrs by agar streak dilution method; format: functional, Salmonella enterica subsp. enterica serovar Typhi; conditions: Salmonella enterica
In short: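 Agar streak dilution: DMSO stock (100 µg/mL) graded into molten sterile nutrient agar, poured 4–5 mm deep and solidified. Plates carry serial dilutions spanning 3.12–100 µg/mL. Applied ~10⁵ CFU/mL suspension, then incubated 24 h at (37 ± 1) °C. MIC read as the lowest inhibitory concentration; each value is the mean of three independent experiments.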

[9] = tested on: Proteus vulgaris; assay: Antibacterial activity against Proteus vulgaris after 24 hrs by agar streak dilution method; format: functional; in short: as §2
[10] = tested on: Shigella flexneri; assay: Antibacterial activity against Shigella flexneri after 24 hrs by agar streak dilution method; format: functional; in short: as §2
[11] = tested on: Aspergillus niger; assay: Antifungal activity against Aspergillus niger after 48 hrs by agar streak dilution method; format: functional
In short: (§3)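 Fungal MIC by agar streak dilution on Sabouraud dextrose agar, poured 4–5 mm deep. Compound from a DMSO stock (100 μg/mL) was incorporated at serial concentrations of 3.12–100 µg/mL. Plates were inoculated with about 10⁵ CFU/mL of suspension and incubated at (37 ± 1) °C for 48 h. Each value is the mean of three independent experiments.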

[12] = tested on: Aspergillus fumigatus; assay: Antifungal activity against Aspergillus fumigatus after 48 hrs by agar streak dilution method; format: functional; in short: as §3
[13] = tested on: Aspergillus clavatus; assay: Antifungal activity against Aspergillus clavatus after 48 hrs by agar streak dilution method; format: functional; in short: as §3
[14] = tested on: Candida albicans; assay: Antifungal activity against Candida albicans after 48 hrs by agar streak dilution method; format: functional; in short: as §3
[15] = tested on: Aspergillus niger; assay: Antifungal activity against Aspergillus niger at 100 ug/disc after 24 hrs by disc diffusion method; format: functional; conditions: read-out: DIZ; in short: as §1
[16] = tested on: Aspergillus fumigatus; assay: Antifungal activity against Aspergillus fumigatus at 100 ug/disc after 24 hrs by disc diffusion method; format: functional; conditions: read-out: DIZ; in short: as §1
[17] = tested on: Aspergillus clavatus; assay: Antifungal activity against Aspergillus clavatus at 100 ug/disc after 24 hrs by disc diffusion method; format: functional; conditions: read-out: DIZ; in short: as §1
[18] = tested on: Candida albicans; assay: Antifungal activity against Candida albicans at 100 ug/disc after 24 hrs by disc diffusion method; format: functional; conditions: read-out: DIZ; in short: as §1
[19] = tested on: Staphylococcus aureus; assay: Antibacterial activity against Staphylococcus aureus at 100 ug/disc after 24 hrs by disc diffusion method; format: functional; conditions: read-out: DIZ; in short: as §1
[20] = tested on: Bacillus cereus; assay: Antibacterial activity against Bacillus cereus at 100 ug/disc after 24 hrs by disc diffusion method; format: functional; conditions: read-out: DIZ; in short: as §1
[21] = tested on: Escherichia coli; assay: Antibacterial activity against Escherichia coli at 100 ug/disc after 24 hrs by disc diffusion method; format: functional; conditions: read-out: DIZ; in short: as §1
[22] = tested on: Pseudomonas aeruginosa; assay: Antibacterial activity against Pseudomonas aeruginosa at 100 ug/disc after 24 hrs by disc diffusion method; format: functional; conditions: read-out: DIZ; in short: as §1
[23] = tested on: Klebsiella pneumoniae; assay: Antibacterial activity against Klebsiella pneumoniae at 100 ug/disc after 24 hrs by disc diffusion method; format: functional; conditions: read-out: DIZ; in short: as §1
[24] = tested on: Salmonella typhi; assay: Antibacterial activity against Salmonella Typhi at 100 ug/disc after 24 hrs by disc diffusion method; format: functional, Salmonella enterica subsp. enterica serovar Typhi; conditions: Salmonella enterica, read-out: DIZ
In short: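 Paper disc diffusion on Mueller-Hinton agar poured 5 mm deep; 10⁵ CFU/mL suspension (0.5 McFarland) swabbed over surface. 6.25 mm filter paper discs soaked in compound in DMSO, incubated 24 h at (37 ± 1) °C; inhibition zone diameter in mm. DMSO disc as blank; ciprofloxacin 100 µg/disc as reference. Mean of three independent experiments.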

Row | Compound | zone of inhibition at 100 µg/disc [1] [mm] | zone of inhibition at 100 µg/disc [2] [mm] | MIC [3] [µg/mL] | MIC [4] [µg/mL] | MIC [5] [µg/mL] | MIC [6] [µg/mL] | MIC [7] [µg/mL] | MIC [8] [µg/mL] | MIC [9] [µg/mL] | MIC [10] [µg/mL] | MIC [11] [µg/mL] | MIC [12] [µg/mL] | MIC [13] [µg/mL] | MIC [14] [µg/mL] | zone of inhibition at 100 µg/disc [15] [mm] | zone of inhibition at 100 µg/disc [16] [mm] | zone of inhibition at 100 µg/disc [17] [mm] | zone of inhibition at 100 µg/disc [18] [mm] | zone of inhibition at 100 µg/disc [19] [mm] | zone of inhibition at 100 µg/disc [20] [mm] | also measured
1 | CCN1CCN(CC2SC(c3ccc(OC)c(OC)c3)N(c3ccc(Nc4nc(Oc5cc(=O)n(C)c6ccccc56)nc(N(C)C)n4)cc3)C2=O)CC1 (configuration not stated) | 23 | 22 | 25 (≈ 33.2 µM) | 12.5 (≈ 16.6 µM) | 25 (≈ 33.2 µM) | 12.5 (≈ 16.6 µM) | 50 (≈ 66.5 µM) | 25 (≈ 33.2 µM) | 50 (≈ 66.5 µM) | 50 (≈ 66.5 µM) | 100 (≈ 133 µM) | 25 (≈ 33.2 µM) | 50 (≈ 66.5 µM) | 50 (≈ 66.5 µM) | 21 | 26 | 24 | 23 | 23 | 24 | zone of inhibition at 100 µg/disc [21]: 24 mm; zone of inhibition at 100 µg/disc [22]: 24 mm; zone of inhibition at 100 µg/disc [23]: 23 mm; zone of inhibition at 100 µg/disc [24]: 25 mm
2 | CCN1CCN(CC2SC(c3ccc(O)cc3O)N(c3ccc(Nc4nc(Oc5cc(=O)n(C)c6ccccc56)nc(N(C)C)n4)cc3)C2=O)CC1 (configuration not stated) | 14 | 16 | 100 (≈ 138 µM) | 100 (≈ 138 µM) | 100 (≈ 138 µM) | 100 (≈ 138 µM) | 100 (≈ 138 µM) | 100 (≈ 138 µM) | 100 (≈ 138 µM) | 100 (≈ 138 µM) | 100 (≈ 138 µM) | 100 (≈ 138 µM) | 100 (≈ 138 µM) | 100 (≈ 138 µM) | 11 | 15 | 17 | < 10 | 15 | 17 | zone of inhibition at 100 µg/disc [21]: 15 mm; zone of inhibition at 100 µg/disc [22]: 17 mm; zone of inhibition at 100 µg/disc [23]: 16 mm; zone of inhibition at 100 µg/disc [24]: 14 mm
3 | CCN1CCN(CC2SC(c3cccc(O)c3O)N(c3ccc(Nc4nc(Oc5cc(=O)n(C)c6ccccc56)nc(N(C)C)n4)cc3)C2=O)CC1 (configuration not stated) | 13 | < 10 | 100 (≈ 138 µM) | 100 (≈ 138 µM) | 100 (≈ 138 µM) | 100 (≈ 138 µM) | 100 (≈ 138 µM) | 100 (≈ 138 µM) | 100 (≈ 138 µM) | 100 (≈ 138 µM) | 100 (≈ 138 µM) | 100 (≈ 138 µM) | 100 (≈ 138 µM) | 100 (≈ 138 µM) | < 10 | 13 | 12 | < 10 | < 10 | 12 | zone of inhibition at 100 µg/disc [21]: < 10 mm; zone of inhibition at 100 µg/disc [22]: 11 mm; zone of inhibition at 100 µg/disc [23]: 16 mm; zone of inhibition at 100 µg/disc [24]: 14 mm

Reference: ChEMBL document CHEMBL1933017, “Synthesis and biological evaluation of some thiazolidinones as antimicrobial agents” (2012)
